The source made the active and inactive calls. No cut-off for these calls is given here.
What was measured:
Mus musculus = assay: Anticonvulsant activity in albino Carworth Farms No.1 mouse assessed as protection against maximal electroshock-induced seizure at 300 mg/kg, ip after 4 hrs; assay type: functional, organism-based; set-up: dose 300 mg/kg
Procedure, shortened: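 Mouse MES test with compound given i.p. (30, 100 or 300 mg/kg) in 0.5% methylcellulose; tested at 0.5 and 4 h. Corneal stimulus of 50 mA at 60 Hz for 0.2 s, electrodes primed with 0.5% butacaine in 0.9% NaCl. Protection is abolition of hindlimb tonic extension; scored as protected/tested.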

Rattus norvegicus [1] = assay: Anticonvulsant activity in albino Sprague-Dawley rat assessed as protection against pilocarpine-induced status epilepticus at 65 mg/kg, ip measured after time from first stage 3 seizures; assay type: functional, organism-based; set-up: dose 65 mg/kg
Procedure, shortened: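 Male albino Sprague-Dawley rats, 150–180 g. Compound given i.p., then a challenge dose of pilocarpine at 0 min or at 30 min. Outcome scored as protection or no protection from seizures (protected/tested), with body weight change recorded.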

Rattus norvegicus [2] = assay: Anticonvulsant activity in po dosed albino Sprague-Dawley rat assessed as protection against subcutaneous metrazol-induced seizure after 0.25 hrs; assay type: functional
Procedure, shortened: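 Rats dosed orally, compound in 0.5% methylcellulose. MES at 150 mA, 60 Hz, 0.2 s; scMET with pentylenetetrazole 70 mg/kg s.c. plus 30 min observation; rotorod for toxicity.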

Rattus norvegicus [3] = species on record: Rattus norvegicus; assay: Inhibition of voltage-gated sodium channel in Wistar rat cerebral prefrontal coronal slices assessed as decrease of […] current-induced current amplitude at 100 uM after 5 mins by whole cell voltage clamp method (reference value: 8 +/- 2.3%); set-up: scale not given: the % may be the effect or the level left

In the case of `O=C1NC(=O)[C@@H]2CCCN2[C@H]1c1ccccc1`, the Activity (Mus musculus) is reported as “inactive”, the Activity (Rattus norvegicus [1]) is reported as “Active” and the ED50 (Rattus norvegicus [2]) is reported as 114 mg/kg. The Activity (Rattus norvegicus [3]) was 14.1%.
